Measured values reported in ChEMBL document CHEMBL1641427, “Arylsulfanyl pyrazolones block mutant SOD1-G93A aggregation. Potential application for the treatment of amyotrophic lateral sclerosis” (Bioorg Med Chem, 2011).
In brackets after ≈: the same amount, converted by molar mass.

Legend:
[1] = Inhibition of SOD1 G93A mutant aggregation in rat PC12 cells by cytotoxicity protection assay; assay type: cell-based; conditions: PC-12
[2] = Aqueous solubility of the compound; assay type: physicochemical; conditions: buffer
Procedure, shortened: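 DMSO stock 3-fold serially diluted at 100× final, then diluted into PBS to 1% DMSO final. Incubated 1 h at room temperature, inspected visually for precipitate and read at 450 nm. Solubility limit is the highest concentration neither cloudy nor above background absorbance (visual only for coloured compounds).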

[3] = system: Caco-2; experiment: (§1) Permeability from apical to basolateral side of human Caco2 cells after 2 hrs; assay type: ADME, cell-based; conditions: caco-2, 2 h
Procedure, shortened: (§2)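 Caco-2 cells were seeded on collagen-coated inserts and differentiated for 3 weeks, fed every 2 days. The donor side received 50 μM compound in HBSS with 10 mM HEPES and 1.98 g/L glucose, apical at pH 6.5 and basolateral at pH 7.4, for 2 h. Apical 100 μM Lucifer yellow checked monolayer integrity (<1%/2 h). Papp = dQ/dt/(C0·A), and the ratio is Papp(B→A)/Papp(A→B).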

[4] = system: Caco-2; experiment: (§3) Permeability from basolateral to apical side of human Caco2 cells after 2 hrs; assay type: ADME, cell-based; conditions: caco-2, 2 h; procedure, shortened: as §2
[5] = (§4) Ratio of permeability from basolateral to apical side to apical to basolateral side in human Caco2 cells; assay type: ADME, cell-based; conditions: Caco-2; procedure, shortened: as §2
[6] = system: Plasma; experiment: Half life of the compound in mouse plasma at 5 uM; assay type: ADME, cell-free
Procedure, shortened: (§5)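 Samples taken at 15 s and at 10, 20, 40 and 60 min, precipitated with acetonitrile containing haloperidol internal standard, then LC-MS/MS. Plasma/PBS response ratio fitted to a first-order exponential (1/Y weighting); T1/2 = ln2/k. PBS half-life from its own exponential fit.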

[7] = Stability of the compound in PBS assessed as compound remaining after 60 mins; assay type: physicochemical; conditions: read-out: Stability; procedure, shortened: as §5
[8] = Half life in human microsome by LC-MS/MS analysis; assay type: ADME; conditions: microsomes
[9] = Half life in mouse microsome by LC-MS/MS analysis; assay type: ADME, microsomes; conditions: for t1/2: microsomes
[10] = Intrinsic clearance in mouse microsome by LC-MS/MS analysis in presence of NADPH; assay type: ADME; conditions: mouse microsomes
[11] = Drug level in Tg6799 mouse brain measured per gram of tissue at 1 mg/kg, ip after 10 mins by LC-MS/MS analysis; assay type: ADME, organism-based; design: dose 1 mg/kg, route intraperitoneal; conditions: read-out: Drug uptake
Procedure, shortened: (§6)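 Female Tg6799 mice (B6/SJL background), n=3, given 1 mg/kg i.p. in 60% PBS/40% DMSO (100 μL per 10 g) and killed at 10 min. Plasma collected by centrifugation. Brain PBS-perfused via left ventricle, excised, weighed and homogenized in acetonitrile with internal standard. Analyte measured by LC-MS/MS as ratio to internal standard; plasma in μg/mL, brain in μg/g. Brain/plasma ratio computed after μM conversion assuming brain density 1 g/mL. Mean ± SD.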

[12] = Drug level in Tg6799 mouse plasma at 1 mg/kg, ip after 10 mins by LC-MS/MS analysis; assay type: ADME, organism-based; design: dose 1 mg/kg, route intraperitoneal; conditions: read-out: Drug uptake; procedure, shortened: as §6
[13] = Ratio of drug level in brain to plasma in Tg6799 mouse at 1 mg/kg, ip after 10 mins by LC-MS/MS analysis; assay type: ADME, organism-based; design: dose 1 mg/kg, route intraperitoneal; procedure, shortened: as §6
[14] = Ratio of AUC of compound to 4-ethylidene-1H-pyrazol-5(4H)-ones in pig brain at 0.50 ug/ml brain extract concentration; assay type: ADME, tissue-based, Sus scrofa; conditions: in vivo
Procedure, shortened: (§7)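 Brain standards: analyte added to pig brain pieces (300–500 mg) with acetonitrile and internal standard at final 0.05, 0.10, 0.5 and 1.0 μg/mL (1 mL total). Homogenized, then 20 μL aliquot run by LC-MS/MS. Analyte/internal standard response taken. Triplicate.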

[15] = Ratio of AUC of compound to 4-ethylidene-1H-pyrazol-5(4H)-ones in pig brain at 1 ug/ml brain extract concentration; assay type: ADME, tissue-based, Sus scrofa; conditions: in vivo; procedure, shortened: as §7
[16] = system: Mus musculus; experiment: Plasma area ratio in Tg6799 mouse at 1 mg/kg, ip after 10 mins by LC-MS/MS analysis; assay type: ADME, organism-based; design: dose 1 mg/kg, route intraperitoneal; conditions: in vivo; procedure, shortened: as §6
[17] = system: Mus musculus; experiment: Brain area ratio in Tg6799 mouse at 1 mg/kg, ip after 10 mins by LC-MS/MS analysis; assay type: ADME, organism-based; design: dose 1 mg/kg, route intraperitoneal; conditions: in vivo; procedure, shortened: as §6
[18] = system: Brain; experiment: Effect of compound on Tg6799 mouse brain weight at 1 mg/kg, ip after 10 mins; assay type: ADME, organism-based; design: dose 1 mg/kg, route intraperitoneal; conditions: in vivo
[19] = Ratio of AUC of compound to 4-ethylidene-1H-pyrazol-5(4H)-ones in pig brain at 0.10 ug/ml brain extract concentration; assay type: ADME, tissue-based, Sus scrofa; conditions: in vivo; procedure, shortened: as §7
[20] = Ratio of AUC of compound to 4-ethylidene-1H-pyrazol-5(4H)-ones in pig brain at 0.05 ug/ml brain extract concentration; assay type: ADME, tissue-based, Sus scrofa; conditions: in vivo; procedure, shortened: as §7
[21] = Intrinsic clearance in mouse microsome by LC-MS/MS analysis; assay type: ADME; conditions: mouse microsomes
[22] = system: Plasma (Homo sapiens); experiment: Ratio of AUC of compound to 4-ethylidene-1H-pyrazol-5(4H)-ones in human serum at 0.50 ug/ml plasma concentration
[23] = system: Plasma (Homo sapiens); experiment: Ratio of AUC of compound to 4-ethylidene-1H-pyrazol-5(4H)-ones in human serum at 0.05 ug/ml plasma concentration
[24] = system: Plasma (Homo sapiens); experiment: Ratio of AUC of compound to 4-ethylidene-1H-pyrazol-5(4H)-ones in human serum at 0.10 ug/ml plasma concentration
[25] = system: Plasma (Homo sapiens); experiment: Ratio of AUC of compound to 4-ethylidene-1H-pyrazol-5(4H)-ones in human serum at 0.01 ug/ml plasma concentration
[26] = as §1; assay type: ADME, cell-based, Caco-2; conditions: Caco-2; procedure, shortened: as §2
[27] = as §3; assay type: ADME, cell-based, Caco-2; conditions: Caco-2; procedure, shortened: as §2
[28] = system: Caco-2; experiment: as §4; assay type: ADME, cell-based; procedure, shortened: as §2

SMILES | EC50 [1] | further results
O=C1NN=C(CSc2ccccc2)/C1=C/c1ccccc1 | > 32 µM | –
O=c1cc(CSc2ccccc2)[nH][nH]1 | 10.1 µM | –
O=c1cc(CSc2ccc(Cl)cc2)[nH][nH]1 | 1.93 µM | –
Cn1[nH]c(CSc2ccc(Cl)cc2)cc1=O | 5.4 µM | –
O=c1cc(CSc2ccc(Cl)cc2)[nH]n1-c1ccccc1 | 3.46 µM | –
CC(C)(C)c1ccc(SCc2cc(=O)[nH][nH]2)cc1 | 2.31 µM | –
O=c1cc(CSc2ccc([N+](=O)[O-])cc2)[nH][nH]1 | 2.4 µM | –
COc1ccc(SCc2cc(=O)[nH][nH]2)cc1 | 1.81 µM | –
O=c1cc(CSc2ccc(-c3ccccc3)cc2)[nH][nH]1 | 4.06 µM | –
O=c1cc(CSc2ccc(F)cc2)[nH][nH]1 | 3.44 µM | –
O=c1cc(CSc2ccc(Br)cc2)[nH][nH]1 | 1.8 µM | –
Cc1cc(SCc2cc(=O)[nH][nH]2)c(Cl)cc1Cl | 0.55 µM | solubility [2]: 56 µM (≈ 16.2 µg/mL); Papp [3]: 4.7 ×10⁻⁶ cm/s; Papp [4]: 0.46 ×10⁻⁶ cm/s; efflux ratio [5]: 0.1; t1/2 [6]: 16 min; remaining at 1 h [7]: 100%; t1/2 [8]: 39 min; t1/2 [9]: 13 min
Cc1cc(SCc2cc(=O)[nH][nH]2)c(C)cc1Cl | 0.4 µM | CLint scaled [10]: 242 mL/min/kg; concentration at 10 min [11]: 360 ng/g; concentration at 10 min [12]: 1960 ng/mL; Ratio [13]: 0.19; Ratio AUC [14]: 1.11; Ratio AUC [15]: 2.48; Ratio [16]: 0; Ratio [17]: 0; Activity [18]: 0.399 g; Ratio AUC [19]: 0.268; Ratio AUC [20]: 0.148; CLint scaled [21]: 63 mL/min/kg; t1/2 [9]: 15 min; Ratio AUC [22]: 1.58; Ratio AUC [23]: 0.304; Ratio AUC [24]: 0.637; Ratio AUC [25]: 0.068
O=c1cc(CSc2ccccc2Cl)[nH][nH]1 | 3.05 µM | –
O=c1cc(CSc2cccc(Cl)c2)[nH][nH]1 | 1.11 µM | –
O=c1cc(CSc2ccc(Cl)cc2Cl)[nH][nH]1 | 1.15 µM | –
O=c1cc(CSc2ccc(Cl)c(Cl)c2)[nH][nH]1 | 1.89 µM | –

SMILES | EC50 [1] | further results
O=c1cc(CSc2c(Cl)cccc2Cl)[nH][nH]1 | 0.95 µM | –
O=c1cc(CSc2cc(Cl)cc(Cl)c2)[nH][nH]1 | 0.17 µM | –
Cc1cc(SCC2=NNC(=O)/C2=C\N(C)C)c(Cl)cc1Cl | 0.9 µM | CLint scaled [10]: 924 mL/min/kg; CLint scaled [21]: 135 mL/min/kg; half-life ([9]; mouse microsomes): 4 min
Cc1cc(SCC2=NNC(=O)/C2=C\N(C)C)c(C)cc1Cl | 5.3 µM | –
Cc1ccc(SCc2cc(=O)n(-c3nc(C)cc(C)n3)[nH]2)cc1 | 3.5 µM | –
Cc1ccc(SCc2cc(=O)[nH][nH]2)cc1 | 2 µM | –
Cc1ccc(SCC2=NN(c3ccccc3)C(=O)/C2=C\c2ccc(-c3cccc(C(F)(F)F)c3)o2)cc1 | 4.1 µM | –
O=c1cc(CSc2nnnn2-c2ccccc2)[nH]n1-c1ccccc1 | 6.6 µM | –
Cc1cc(C)nc(-n2[nH]c(CSc3nnc(C)s3)cc2=O)n1 | 6.7 µM | –
Cc1ccc(SCC2=NN(c3ccccc3)C(=O)/C2=C\C2=NCN=C2c2ccccc2)cc1 | 10 µM | –
Cc1nnc(SCc2cc(=O)n(-c3nc4ccccc4s3)[nH]2)s1 | 44 µM | –
O=C1/C(=C\c2ccc(-c3cccc(C(F)(F)F)c3)o2)C(CSc2ccccc2)=NN1c1ccccc1 | 35 µM | –
Cc1nnc(SCc2cc(=O)[nH][nH]2)s1 | 16 µM | –
O=c1cc(CSc2ccccn2)[nH][nH]1 | 46 µM | –
O=C1ON=C(CSc2ccccc2)/C1=C/c1ccccc1 | 165 µM | –
CNC(=C[N+](=O)[O-])NCCSCc1ccc(CN(C)C)o1 [RANITIDINE] | – | Papp A→B at 2 h [26]: 0.6 ×10⁻⁶ cm/s; Papp B→A at 2 h [27]: 0.6 ×10⁻⁶ cm/s; Ratio [28]: 1
CC(=O)CC(c1ccccc1)c1c(O)c2ccccc2oc1=O (centres undefined) [WARFARIN] | – | CLint scaled [21]: 6 mL/min/kg
